Compound activity deposited in PubChem BioAssay by Broad Institute.
Wnt act = Wnt/beta-catenin pathway activators, primary screen, cell-based, plate reader, single point; Wnt/beta-catenin reporter cell assay, activator; activation, % at 9.35 µM; hit rate 1.2% among 300,000; in the data active means activation above about 30%, passing the limit was not always enough; inconclusive means no clear call, values can overlap the other calls;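 further: 0% = neutral control wells and 100% = positive control wells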
Cneo AK release = Cryptococcus neoformans cell lysis inducers, primary screen, AK release luminescence, single concentration. hit rate 0.2% among 360,000. C. neoformans lysis, adenylate kinase release luminescence, 4 h; normalised: neutral wells 0, clomiphene wells 100. lysis activity, % at 15 µM;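 active means mean lysis activity across replicates of at least 80%, whatever share of replicates individually reach that level; inactive means mean lysis activity below 80%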
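Assay system: C. neoformans cells. Amount: yeast cell density of 5 × 10^6 cells/mL. Technique: AK luminescence. Buffer or medium: YPD. Times: static 4 h at 37 °C with compound, 1 h detection. Dosing: single-point compound dose. Read-out: lysis from increased AK signal.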
MITF act = activators of MITF-driven TRPM1 promoter reporter, primary screen, cell-based, SK-MEL-5, luciferase, single point; SK-MEL-5 TRPM1-promoter luciferase, 24 h; % of positive control, neutral wells = 0; activation, % at 12.5 µM; hit rate 0.75% among 300,000; AID 588334, 2011;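 active means mean activation of at least 80% with every replicate also reaching 80%; inconclusive means mean reaches 80% but some replicate falls short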;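 further: 0% = neutral control wells and 100% = parthenolide positive control wells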
esBAF inh = Bmi1 luciferase reporter increase in mESCs, primary screen, esBAF inhibitor project, mouse ES cells, Bmi1 luciferase knock-in, single point. 24 h; 100% = twice the neutral-well signal. reporter increase, % at 12.5 µM. hit rate 2% among 350,000. AID 602393, 2012; in the data active means activation above about 40%; inconclusive means no clear call, values can overlap the other calls;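 further: 0% = median of the plate's neutral control wells and 100% = double that signal; a rise in the Bmi1 reporter signal indicates esBAF inhibition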
ERAP1 inh = human ERAP1 aminopeptidase inhibitors, primary screen, biochemical, single point, plate reader; inhibition, % at 10.7 µM; AID 652197, 2013; Endoplasmic reticulum aminopeptidase 1 (Homo sapiens), Q9NZ08; recombinant ERAP1, Leu-AMC fluorescence, 60 min; hit rate 0.15% among 340,000;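 active means mean replicate inhibition of at least 30%, or all replicates individually reaching that 30% level; inactive means mean below 30% and not every replicate reaching it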;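 further: 0% = neutral control wells and 100% = L-leucinethiol positive control wells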
Target sequence (Q9NZ08 whole entry, looked up): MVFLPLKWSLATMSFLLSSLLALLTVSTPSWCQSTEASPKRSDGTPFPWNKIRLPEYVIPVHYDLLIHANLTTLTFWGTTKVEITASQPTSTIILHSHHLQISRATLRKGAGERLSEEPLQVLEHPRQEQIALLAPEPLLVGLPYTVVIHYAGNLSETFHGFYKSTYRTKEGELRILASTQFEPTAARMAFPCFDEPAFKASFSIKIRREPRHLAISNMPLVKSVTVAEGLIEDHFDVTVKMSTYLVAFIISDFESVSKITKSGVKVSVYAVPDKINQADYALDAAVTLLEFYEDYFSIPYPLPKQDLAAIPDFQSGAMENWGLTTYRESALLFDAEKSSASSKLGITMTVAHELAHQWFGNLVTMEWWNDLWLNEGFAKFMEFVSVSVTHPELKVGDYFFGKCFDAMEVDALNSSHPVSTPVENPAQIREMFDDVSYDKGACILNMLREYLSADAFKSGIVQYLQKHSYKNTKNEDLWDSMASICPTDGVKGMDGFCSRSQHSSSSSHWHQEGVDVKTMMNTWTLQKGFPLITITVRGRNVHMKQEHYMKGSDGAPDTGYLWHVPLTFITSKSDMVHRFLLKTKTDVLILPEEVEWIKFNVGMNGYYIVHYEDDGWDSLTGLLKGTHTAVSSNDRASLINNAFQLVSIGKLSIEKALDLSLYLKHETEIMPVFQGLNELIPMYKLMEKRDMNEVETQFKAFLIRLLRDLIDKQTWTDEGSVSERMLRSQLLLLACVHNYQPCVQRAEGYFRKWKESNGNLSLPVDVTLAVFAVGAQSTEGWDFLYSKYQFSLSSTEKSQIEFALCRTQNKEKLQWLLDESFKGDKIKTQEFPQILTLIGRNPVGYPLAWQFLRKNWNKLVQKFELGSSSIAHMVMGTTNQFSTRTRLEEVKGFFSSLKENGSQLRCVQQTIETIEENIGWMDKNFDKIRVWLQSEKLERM
HIV Env fusion = inhibitors of HIV-1 Env-driven cell-cell fusion, primary screen, HeLa-JRFL effector, CEM21 target cells, luciferase | inhibition, % at 12.3 µM | hit rate 1.1% among 360,000;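 active means mean replicate inhibition score of at least 50 and every replicate individually at or above 50; inconclusive means only one of the two criteria met; inactive means mean below 50 and not all replicates reaching 50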;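 further: 0% = plate neutral controls and 100% = maraviroc near 300 nM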
* marks the source's active call; other numbers are inactive results; ? = inconclusive; · = no result given; [ ] = remark or other dose. In the library only some 3.5% were active in any assay of this set; here they are far more common.

SMILES | Wnt act | Cneo AK release | MITF act | esBAF inh | ERAP1 inh | HIV Env fusion
Cc1ccc(Nc2nc(N)nc(CN3CCN(Cc4ccc5c(c4)OCO5)CC3)n2)cc1Cl | · | 1.2 | -10.8 | -0.8 | · | 69.0*
CC(C)NC(=O)Nc1cccc2c1O[C@H](CN(C)C(=O)NC(C)C)[C@@H](C)CN([C@@H](C)CO)C2=O | · | 3.8 | · | -1.8 | -4.0 | ·
CC1(C)C2CCC1(C)C(OC(=O)c1ccccc1C(=O)O)C2 (stereo unspecified) | 1.0 | 2.6 | -6.0 | 0.3 | -5.5 | 1.4
COc1cccc(-c2ccc([C@@H]3[C@@H](CO)N4C(=O)CN(C(=O)C5CC5)C[C@@H]34)cc2)c1 | · | · | · | · | -1.5 | ·
O=C(NCCc1cccc(Cl)c1)c1cccs1 | -1.5 | -1.0 | ? | 63.5* | -9.7 | -37.5
Nc1ccc(-c2nnc(-c3ccc(N)cc3)o2)cc1 | 35.2* | -11.7 | 99.4* | 10.1 | 4.9 | -66.1
COc1ccc(C(O)(CCC(C)C)C(CN2CCOCC2)c2ccccc2)cc1 (stereo unspecified) | -3.1 | 0.3 | -10.9 | -2.5 | -8.3 | 73.0*
COc1ccc(-c2csc(Nc3cccc(C)n3)n2)cc1C | 37.3* | -2.5 | · | 44.8* | 3.9 | -121.0
O=C(Nc1ccc(NC(=O)c2ccccc2)nc1)c1ccncc1 | 23.2 | · | 11.8 | 42.7* | 0.3 | 1.8
Cn1cccc1C(=O)OCc1cc(-c2ccco2)on1 | 27.4 | 2.6 | 98.5* | 82.8* | 1.7 | ·
CCn1c2ccccc2c2cc(NC(=O)CSc3nnc(-c4cccc(OC)c4)n3N)ccc21 | · | -1.6 | · | · | · | 135.4*
COC(=O)C1=C(C)N(Cc2cccc(C(F)(F)F)c2)C(=NCc2ccc(OC)cc2)NC1c1ccc(F)cc1 (stereo unspecified) | -21.4 | · | · | · | 3.7 | 2.1
Cc1[nH]nc2ncc(C(=O)c3ccccc3O)cc12 | -14.0 | -0.6 | · | -24.3 | · | 64.3*
O=C(N[C@@H]1CC[C@@H](CC(=O)N2CCCCC2)O[C@@H]1CO)c1ccc2c(c1)OCO2 | · | -5.4 | · | 0.0 | -0.9 | 8.0[16.7 µM]
N#Cc1ccc(NC(=S)/N=C(\N)c2ccccc2)cc1 | -1.0 | -17.9 | · | ? | 2.7 | -86.4
Cc1ccnc2ccc(-c3nc4ccccc4o3)cc12 | 67.2* | -1.9 | 8.0 | 23.1 | · | -143.2
COc1ccccc1C(=O)Nc1ccc2c(c1)OC[C@H](C)NC[C@H](C)[C@@H](OC)CN(C)C2=O | · | · | · | · | -0.9 | ·
O=C(CCNC(=O)c1ccc([N+](=O)[O-])cc1)Nc1cccc(S(=O)(=O)N2CCCCC2)c1 | 1.9 | 0.9 | 4.1 | 4.4 | · | 36.0
CC12C(=O)N(c3nccs3)C(=O)C1(C)C1CCC2O1 (stereo unspecified) | -5.7 | -0.7 | · | -1.9 | 0.2 | ·
COc1ccccc1NC(=O)N1C[C@H](O)COC[C@@H]2O[C@H](CC(=O)NCc3ccccc3)CC[C@H]21 | · | 0.3 | · | -2.1 | -1.4 | -4.5[16.7 µM]
C[C@@H]1CN([C@H](C)CO)C(=O)CCCn2cc(nn2)CO[C@@H]1CN(C)Cc1cccc(C(F)(F)F)c1 | · | · | · | 1.6 | · | ·
O=[N+]([O-])c1nn(-c2ccc3c(c2)OCCO3)n(O)c1=NC1CCCC1 | 32.6* | 0.7 | · | 34.2 | · | -122.4
O=C(NCC1CCCO1)C(c1cccnc1)N(C(=O)Cc1cccs1)c1ccccc1 (stereo unspecified) | 18.1 | -2.3 | 49.3 | 69.3* | -0.6 | ·
CO[C@H]1CN(C)C(=O)c2ccc(NC(=O)c3ccccc3F)cc2OC[C@H](C)NC[C@@H]1C | · | · | · | · | -1.7 | ·
COc1cccc(Cn2c(NCc3ccco3)nc3c2c(=O)n(C)c(=O)n3C)c1 | -13.2 | · | · | · | · | 74.6*
SMILES | Wnt act | Cneo AK release | MITF act | esBAF inh | ERAP1 inh | HIV Env fusion
O=C1[C@H]2[C@@H](c3ccc(F)cc3)N3C(=O)N(c4ccccc4)C(=O)[C@@]3(Cc3ccc(Cl)cc3)[C@H]2C(=O)N1C1CCCCC1 | -4.9 | -0.6 | -3.5 | 3.2 | -3.6 | 100.4*
Cc1ccc(-n2c(C)nc3ccsc3c2=O)cc1 | 1.0 | -0.3 | 0.7 | -5.4 | · | 25.1
O=C(CN1C(=O)C2C3C=CC(C3)C2C1=O)Nc1ccc2c(c1)OCCO2 (stereo unspecified) | · | -1.0 | 52.8 | 41.2* | · | ·
O=C(NC1CCCC1)c1cccc2c1C(=O)c1ccc(N3CCCCC3)cc1S2(=O)=O | 4.2 | 1.0 | · | 50.2* | 1.1 | -17.3
Cc1ccsc1CN(C)C(=O)c1cc(S(=O)(=O)N2CCOCC2)ccc1N1CCCC1 | 44.0* | -1.9 | 6.9 | -1.4 | 0.8 | ·
N#CC1=C(N)N2C(=C(C#N)C1c1ccc(Br)cc1)Nc1ccccc12 (stereo unspecified) | -27.8 | · | · | · | 1.8 | 55.7*
COc1ccc(S(=O)(=O)N(C)C[C@H]2Oc3cc(C4=CCCC4)ccc3S(=O)(=O)N([C@H](C)CO)C[C@H]2C)cc1 | · | -2.2 | · | 6.3 | -2.8 | 48.3[16.7 µM]
CCCCC(=O)Nc1cccc(-c2nnc(-c3ccccc3)o2)c1 | · | -1.0 | 12.6 | 7.3 | · | -63.9
Cn1cnc(S(=O)(=O)N2CC[C@@H]3[C@@H](CO)Nc4ccc(-c5ccccc5F)cc4[C@@H]32)c1 | · | -20.0 | · | 7.0 | · | ·
COc1ccc(COCC23N=C4SCc5ccccc5CN4[C@H](c4ccccc4O2)[C@H]3COC(=O)c2ccccc2)cc1 | · | 2.4 | · | · | 4.2 | 69.3*[16.7 µM]
O=C(COc1ccc(C(=O)c2ccccc2)cc1)NC1CCCCCC1 | 48.6* | · | -8.0 | · | · | 6.6
COc1ccccc1C(=O)Nc1nc(C)cc(C)n1 | 3.8 | 2.2 | · | · | -3.5 | -2.5
COc1ccc(C(=O)OCCN2C(=O)c3ccccc3C2=O)cc1 | · | 0.0 | 11.0 | 4.4 | · | ·
Cc1cc(C(=O)OCC(=O)c2ccc(Br)s2)no1 | 0.1 | -0.5 | -7.4 | 1.7 | 3.7 | ·
CN1c2ccc(Br)cc2[C@H]2[C@H](CCN2S(=O)(=O)c2cccc(F)c2)[C@H]1CO | · | 4.0 | · | -2.0 | 1.4 | ·
CC(=O)Nc1cnc(-c2ccc3c(c2)OCO3)cn1 | 40.5* | -3.8 | · | 18.8 | 1.4 | -51.6
O=C(Nc1ccc2c(c1)OCCO2)c1cncc(Br)c1 | 40.9* | -2.9 | · | 3.8 | · | -83.0
COc1ccc2c3c([nH]c2c1)[C@@H](CO)N(Cc1ccccc1Cl)CC31CN(C(C)=O)C1 | · | · | · | · | -1.9 | ·
CCCC(=O)N1CC2(C1)CN(C(=O)Nc1ccc(F)cc1)[C@@H](CO)c1c2c2ccc(OC)cc2n1C | · | · | · | · | 2.1 | ·
CCOC(=O)c1c2c(n(Cc3ccccc3)c1C)C(=O)C(=O)c1ccccc1-2 | -6.2 | · | -102.8 | · | -1.5 | 78.2*
CCCNC(=O)C1(C)CCN(Cc2ccc(OC)c3ccccc23)C1 (stereo unspecified) | -5.1 | 5.3 | · | -7.7 | -2.1 | -215.3
COc1cc(C(=O)Nc2ccc(Cl)c(C(F)(F)F)c2)cc(OC)c1OC | -4.7 | 0.3 | 9.5 | 2.1 | · | ·
Cc1cc(C)n(-c2ccc3cccc(NS(C)(=O)=O)c3n2)n1 | · | -15.2 | -60.2 | 6.6 | · | 60.4*
COc1cccc(S(=O)(=O)N[C@H]2CC[C@@H](CC(=O)NC3CCC3)O[C@@H]2CO)c1 | · | 0.9 | · | 1.4 | 0.7 | -1.6[16.7 µM]
O=C(Cc1ccc(Br)cc1)N1CCc2ccccc2C1 | 4.7 | 4.0 | · | 52.6* | 0.1 | -61.8
